Rows were chosen to be rich in hits. Some 1.4% of all compounds tested hit in one or more screens of this group.
DAGLB inhibitor – diacylglycerol lipase beta (human) inhibition. HEK293T DAGLB membrane lysate, EnzChek fluorogenic substrate. inhibition, % at 5.17 µM. 340,000 tested, 0.059% active. AID 504411; in the data active = inhibition above about 34%;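 note: 0% = enzyme with vehicle and 100% = wells lacking enzyme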
Target sequence (Q8NCG7 whole entry, looked up): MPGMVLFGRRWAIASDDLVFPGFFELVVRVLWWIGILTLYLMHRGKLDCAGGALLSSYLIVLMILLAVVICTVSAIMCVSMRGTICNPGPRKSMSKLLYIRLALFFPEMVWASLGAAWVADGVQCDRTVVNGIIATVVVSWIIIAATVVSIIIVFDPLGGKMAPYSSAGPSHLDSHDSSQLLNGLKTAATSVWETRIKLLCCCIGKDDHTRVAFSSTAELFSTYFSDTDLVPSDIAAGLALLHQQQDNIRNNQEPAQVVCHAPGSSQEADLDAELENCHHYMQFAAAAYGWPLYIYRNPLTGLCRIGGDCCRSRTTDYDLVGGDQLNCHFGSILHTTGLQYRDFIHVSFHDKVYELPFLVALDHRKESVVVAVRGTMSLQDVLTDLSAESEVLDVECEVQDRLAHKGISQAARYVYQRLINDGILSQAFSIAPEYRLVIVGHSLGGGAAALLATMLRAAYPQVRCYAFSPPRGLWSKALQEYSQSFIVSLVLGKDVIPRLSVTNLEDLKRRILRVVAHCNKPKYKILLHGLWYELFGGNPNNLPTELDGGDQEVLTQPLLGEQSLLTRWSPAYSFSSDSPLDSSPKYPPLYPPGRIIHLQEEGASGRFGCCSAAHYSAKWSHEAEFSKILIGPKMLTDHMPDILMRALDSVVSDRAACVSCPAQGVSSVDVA
HTR5A ag ctr – counter-screen for OPRM1-OPRD1 agonists: human HTR5A agonism; P47898; HTR5A agonist assay, luminescence, cell-based; activation, % at 9.3 µM; 340,000 tested, 0.61% active; in the data active = activation mostly above about 9.5%, no sharp cut-off; inactive = mostly below about 7.6%;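 note: 0% = cells with vehicle only and 100% = reference agonist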
OPRM1-OPRD1 inv – inverse agonists of human mu-delta opioid receptor heterodimerization. P35372+P41143. cell-based MOR-DOR heterodimer luminescence, inverse agonism. inhibition, % at 9.3 µM. 340,000 tested, 0.21% active. AID 504357; in the data active = inhibition above about 22%, passing the limit was not always enough;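 note: 0% = cells with DMSO and 100% = wells without cells with DMSO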
HTR5A inv ag – counter-screen for OPRM1-OPRD1 inverse agonists: human HTR5A inverse agonism. P47898. HTR5A cell line, luminescence. inhibition, % at 9.3 µM. 340,000 tested, 0.083% active; in the data active = inhibition mostly above about 23%, no sharp cut-off; inactive = mostly below about 18%;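 note: 0% = cells with DMSO and 100% = no-cell wells with DMSO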
Arrestin-AP2 inh – human beta-arrestin and AP2 interaction inhibition; FITC-arrestin peptide / GST-AP2 beads, flow cytometry; AP2 beta2 appendage carries R879A mutation; inhibition, % at 10 µM; 340,000 tested, 0.31% active; AID 504490;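 active = inhibition above a set limit, near 3 SD of compounds lacking own fluorescence, cut at about 54% in these data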;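 note: plate controls were DMSO wells for no effect and 5 µM unlabelled arrestin peptide for full effect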
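System: GST-AP2 R879A glutathione beads. Medium: PBS with 0.05% Tween 20 and 0.1% BSA. Also added: FITC-arrestin peptide, 50 nM. Incubation: 12 min plus 1 h, RT. Measured by: high-throughput flow cytometry of beads, ex 488, em 535 nm. Evaluation: percent drop in bead-associated FITC signal.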
OPRM1-OPRD1 ag – agonists of human mu-delta opioid receptor heterodimerization. P35372+P41143. AID 504326. 340,000 tested, 0.3% active. activation, % at 9.3 µM. cells, OPRM1-OPRD1 heterodimerization, luminescence; in the data active = activation above about 18%;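 note: 0% = vehicle-treated cells and 100% = reference agonist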
Arr-AP2 CP1 – human beta-arrestin and AP2 interaction inhibition, cherry pick; 1,300 tested, 2% active; inhibition, % at 10 µM; AID 504908; GST-AP2 beads, FITC arrestin peptide binding, flow cytometry; GST-fused beta2-adaptin appendage, R879A mutant; shares compounds with Arrestin-AP2 inh;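 active = inhibition above a set limit, roughly 3 SD of non-fluorescent compound noise, cut at about 38% in these data; inactive = inhibition at or below that limit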;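 note: loss of bead fluorescence from 50 nM FITC arrestin peptide bound to appendage; 0% = negative control wells and 100% = excess unlabelled arrestin peptide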
GST GSH counter – disrupts GST binding to glutathione beads, arrestin-AP2 artifact. shares compounds with Arrestin-AP2 inh. GST-fluorescein binding to GSH beads, fluorescence, counter-screen. inhibition, % at 10 µM. 1,300 tested, 2% active. AID 588338;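 active = inhibition above 50%, about 3 SD of the inhibition seen with non-fluorescent compounds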;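 note: fluorescein maleimide labelled GST captured on 4 micron glutathione beads; higher means more loss of bead fluorescence from quenching or blocked binding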
* = called active by the depositor.

Results for CCn1cnc2cc(NC(=O)COc3ccc(C)cc3)ccc21 ?
DAGLB inhibitor: -1; HTR5A ag ctr: 3; OPRM1-OPRD1 inv: 3; HTR5A inv ag: -10; Arrestin-AP2 inh: -3; OPRM1-OPRD1 ag: -1

What do the screens show for `C[C@@H]1CN([C@H](C)CO)C(=O)CCCn2nncc2CO[C@@H]1CN(C)S(=O)(=O)c1ccc2ccccc2c1`?
DAGLB inhibitor: 1

How did CCOC(=O)N1CCN(S(=O)(=O)c2ccc(C)cc2)CC1 do in these assays?
DAGLB inhibitor: 1; HTR5A ag ctr: 5; OPRM1-OPRD1 inv: 7; HTR5A inv ag: 11; Arrestin-AP2 inh: -3; OPRM1-OPRD1 ag: -1

Results for Cn1c(Cl)c(/C=N/OC(=O)c2ccccc2Cl)c2ccccc21 ?
DAGLB inhibitor: -10; HTR5A ag ctr: 4; OPRM1-OPRD1 inv: -11; HTR5A inv ag: -11; Arrestin-AP2 inh: 54*; OPRM1-OPRD1 ag: 2; Arr-AP2 CP1: 5; GST GSH counter: -4

Results for CC(C)(C)OC[C@H](NC(=O)c1[nH]cnc1C(=O)Nc1ccccc1F)C(=O)OC(C)(C)C ?
DAGLB inhibitor: -6

How did COc1cc2[nH]c3c(N4CCN(c5ccc(Cl)cc5)CC4)ncnc3c2cc1OC do in these assays?
DAGLB inhibitor: 4; HTR5A ag ctr: 1; OPRM1-OPRD1 inv: -19; HTR5A inv ag: 7; Arrestin-AP2 inh: 7; OPRM1-OPRD1 ag: 3

How did O=C(Cc1ccccc1)NCCc1c[nH]c2ccccc12 do in these assays?
DAGLB inhibitor: -2; HTR5A ag ctr: 0; OPRM1-OPRD1 inv: 10; HTR5A inv ag: -2; Arrestin-AP2 inh: 38; OPRM1-OPRD1 ag: -2

Results for COc1cccc(Nc2ncccc2C(=O)NCc2ccccc2)c1 ?
DAGLB inhibitor: -4; HTR5A ag ctr: -2; OPRM1-OPRD1 inv: -14; HTR5A inv ag: 7; Arrestin-AP2 inh: -6; OPRM1-OPRD1 ag: 2

Results for O=C(COC(=O)c1ccccc1SCC(=O)N1CCCC1)NCc1ccc(F)cc1 ?
DAGLB inhibitor: 0

Results for CC(C)N(C(=O)[C@H]1CC(CC(=O)NCC23CC4CC(CC(C4)C2)C3)C(=O)N2CCc3c([nH]c4ccccc34)[C@]12C)C(C)C (stereo partly specified) ?
DAGLB inhibitor: -2; HTR5A ag ctr: -1; OPRM1-OPRD1 inv: 16; HTR5A inv ag: 3; Arrestin-AP2 inh: 36; OPRM1-OPRD1 ag: -3

What do the screens show for `Nc1ccc2c3c(ccc([N+](=O)[O-])c13)CC2`?
DAGLB inhibitor: 13

What do the screens show for `COc1ccc(CCN2C(=O)CS/C2=N\NC(=O)c2ccc(C(C)(C)C)cc2)cc1OC`?
DAGLB inhibitor: 0; HTR5A ag ctr: 0; OPRM1-OPRD1 inv: 6; HTR5A inv ag: 32; Arrestin-AP2 inh: 62*; OPRM1-OPRD1 ag: -1; Arr-AP2 CP1: 5; GST GSH counter: -1

Results for Cc1ccc(S(=O)(=O)N2CCN(C(=O)COC(=O)/C=C/c3ccc(OC(F)F)cc3)CC2)cc1 ?
DAGLB inhibitor: -4; HTR5A ag ctr: 1; OPRM1-OPRD1 inv: 2; HTR5A inv ag: -2; Arrestin-AP2 inh: 6; OPRM1-OPRD1 ag: 0

What do the screens show for `CC(=O)c1ccc(OCC(=O)OCC(=O)c2ccc(S(=O)(=O)N3CCCCC3)cc2)cc1`?
DAGLB inhibitor: -7

What do the screens show for `Cc1cc(S(=O)(=O)NCc2ccc3c(c2)OCO3)ccc1F`?
DAGLB inhibitor: 0; HTR5A ag ctr: -4; OPRM1-OPRD1 inv: 7; HTR5A inv ag: -26; Arrestin-AP2 inh: 11; OPRM1-OPRD1 ag: -1

What do the screens show for `COc1ccc(C(=O)NC(=S)Nc2ccc(CN3CCOCC3)cc2)cc1OC`?
Arrestin-AP2 inh: 49

What do the screens show for `CC1CCN(C(=O)c2ncn3c2c(=O)[nH]c2ccc(Br)cc23)CC1`?
DAGLB inhibitor: 1

What do the screens show for `CCOC(=O)c1c(-c2cccs2)csc1NC(=O)CN1CC(C)OC(C)C1` (stereo unspecified)?
DAGLB inhibitor: -13; HTR5A ag ctr: 4; OPRM1-OPRD1 inv: -35; HTR5A inv ag: -30; Arrestin-AP2 inh: 72*; OPRM1-OPRD1 ag: 6; Arr-AP2 CP1: 6; GST GSH counter: -3

What do the screens show for `COc1ccc(N(C)S(=O)(=O)c2cccc(C(=O)OCC(=O)Nc3cc(C)ccc3OC)c2)cc1`?
DAGLB inhibitor: -5

Results for COc1ccc(C(=O)N/C(=C/c2cccs2)C(=O)N2CCN(C)CC2)cc1 ?
DAGLB inhibitor: 1

How did Cc1c(N(C(=O)c2cnccn2)C2(C(=O)NC3CCCC3)CCCCC2)c(=O)n(-c2ccccc2)n1C do in these assays?
DAGLB inhibitor: -1; HTR5A ag ctr: 5; OPRM1-OPRD1 inv: 10; HTR5A inv ag: -13; Arrestin-AP2 inh: 56*; OPRM1-OPRD1 ag: -2; Arr-AP2 CP1: 2; GST GSH counter: -9

How did CCOC(=O)N1CCN(C(=O)CSCc2ccc(C)cc2)CC1 do in these assays?
DAGLB inhibitor: -1; HTR5A ag ctr: 5; OPRM1-OPRD1 inv: -9; HTR5A inv ag: -18; Arrestin-AP2 inh: 24; OPRM1-OPRD1 ag: 2

What do the screens show for `CN(C(=O)COC(=O)C1CSC2(C)CCC(=O)N12)c1ccccc1` (stereo unspecified)?
DAGLB inhibitor: -2; HTR5A ag ctr: 4; OPRM1-OPRD1 inv: -2; HTR5A inv ag: 14; Arrestin-AP2 inh: 22; OPRM1-OPRD1 ag: 0; Arr-AP2 CP1: 9; GST GSH counter: 2

Results for COc1ccc(C(=O)Nc2cc(C)nn2-c2nc3ccccc3[nH]2)c(OC)c1 ?
DAGLB inhibitor: -12; HTR5A ag ctr: 2; OPRM1-OPRD1 inv: 28; HTR5A inv ag: -6; Arrestin-AP2 inh: 7; OPRM1-OPRD1 ag: -6; Arr-AP2 CP1: 19; GST GSH counter: -6
